The nature of test [1]: SK-BR-3 cell growth inhibitors, pilot screen, 24 h, human (AID 572).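 Note: compound exposure lasted between 18 and 24 h rather than exactly 24 h; 100% = carrier-treated control wells.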 The note with it: SK-BR-3 viability, CellTiter-Glo luminescence, at 10 µM, stronger effect = lower value. For orientation: Cellular ATP, detected with luciferase, serves as a proxy for viable cell number.
The nature of test [2]: HUVEC growth inhibition – cell-based, human, primary screen (AID 575;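 active = viability at or below 30% in both replicate assays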;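 note: 100% = median of untreated cell wells with 0.1% DMSO on each plate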). The note with it: HUVEC proliferation, CellTiter-Glo luminescence, 72 h; at 10 µM; stronger effect = lower value. The procedure, abridged:
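Test system: primary human umbilical vein endothelial cells; medium: endothelial basal medium with 2% FBS plus growth supplements; dosing: 10 µM compound only; times: 72 h treatment at 37 °C; signal: CTG luminescence; read-out: % viability relative to median vehicle-well signal on each plate; control set: vehicle and MePR control wells; plate: 384-well, collagen-coated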

Test [3] is described as follows: growth inhibitors of H69AR lung tumor, primary screen, human, duplicate replicates (AID 580;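 active = viability at or under a set limit in both replicates, limit being median viability minus 3 SD, cut at about 48% in these data, passing the limit was not always enough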;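 note: 100% = mean luminescence of untreated wells and 0% = no signal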). The note with it: H69AR lung tumor cells viability, ATP luminescence, 72 h; at 10 µM; stronger effect = lower value.
Test [4] is described as follows: reversal of MRP1-mediated doxorubicin resistance, pilot screen, H69AR cells, doxorubicin co-treatment (AID 601;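 active = viability loss from added drug above about 55%, and viability with drug at most 40%, in both replicates, limit read from the data, passing the limit was not always enough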). The note with it: CellTiter-Glo, 72 h, at 10 µM; for differential viability (reversal): stronger effect = higher value.
Test [5] in a line: 384-well plate pilot, post-Golgi transport modulator project, inhibition of yeast transport mutant growth (AID 636; in the data active = inhibition above about 31%). The following applies: absorbance 615 nm, about 18 h, stronger effect = higher value.
Test [6] can be described thus: growth suppression of yeast trafficking mutant, preliminary HTS, modulators of trafficking downstream of Golgi apparatus project, 1536-format plate, OD 615 nm (AID 637; in the data active = inhibition above about 30%). The following applies: yeast transport mutant growth, absorbance 615 nm, 18 h; stronger effect = higher value.
[7] abbreviates: H69AR cells + 2 uM doxorubicin, measured here: viability with 2 uM doxorubicin, stronger effect = lower value.
Where [8] appears, read: H69AR cells, compound alone cytotoxicity.

Active and inactive are the calls of the source.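 Rule for the calls, unless noted: active = viability at or below 10% of carrier control in both of two separate runs; inconclusive = viability at or below 10% in only one of the two runs; inactive = the rest.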

A word on the viability: it is a read-out of living cells in per cent, often relative to untreated cells. For orientation: inhibition means the relative decrease from the control value, in per cent.

On to `CCOC(=O)C1CCN(C(=O)COc2ccc(S(=O)(=O)NC(C)C)cc2Cl)CC1`, for which the viability in test [1] is 99.5% (inactive); in test [2] it was 100% (inactive); in test [3], 90.4% (inactive); in test [4] (setting [7]) it was 106%; in test [4] (setting [8]), 90.4%. For the same compound, the differential viability (reversal) in test [4] (H69AR cells + 2 uM doxorubicin) is -15.3% (inactive). The values for the inhibition in test [5] and in test [6] were 0.66% (inactive) and 24.5% (inactive), respectively.
`O=C(Nc1cccc(NC(=O)c2ccco2)c1)c1ccc2c(c1)OCO2`: the viability in test [1] is 106% (inactive); in test [2], 61% (inactive); in test [3], 82.4% (inactive); in test [4] (setting [7]), 86.8%; in test [4] (setting [8]) it was 82.4%. In addition, the differential viability (reversal) in test [4] (H69AR cells + 2 uM doxorubicin) was -4.39% (inactive). In addition, the inhibition is -1.18% (inactive) in test [5] and 21.2% (inactive) in test [6].
For the compound `O=C(CN1CCN(Cc2ccccc2)CC1)Nc1ccc(Cl)cn1`, the viability in test [1] was 94% (inactive); in test [2], 88.8% (inactive); in test [3] it was 85.1% (inactive); in test [4] (setting [7]), 86.5%; in test [4] (setting [8]), 85.1%. Moreover, in test [4] (H69AR cells + 2 uM doxorubicin), the differential viability (reversal) is -1.43% (inactive). The values for the inhibition in test [5] and in test [6] were -8.08% (inactive) and 4.35% (inactive), respectively.
On to `O=S(=O)(c1ccc(N2CCN(c3ccc(F)cc3)CC2)cc1)N1CCCC1`, for which the viability is 111% (inactive) in test [1]; 77.2% (inactive) in test [2]; 75.7% (inactive) in test [3]; 80.6% in test [4] (setting [7]); 75.7% in test [4] (setting [8]). For the same compound, the differential viability (reversal) in test [4] (H69AR cells + 2 uM doxorubicin) was -4.83% (inactive). For the same compound, the inhibition in test [5] was -0.91% (inactive); in test [6], 15.4% (inactive).
`c1ccc(Cn2nnnc2CN2CCCC2)cc1`: the viability was 112% (inactive) in test [1]; 101% (inactive) in test [2]; 99.4% (inactive) in test [3]; 96.5% in test [4] (setting [7]); 99.4% in test [4] (setting [8]). Besides, the differential viability (reversal) in test [4] (H69AR cells + 2 uM doxorubicin) is 2.88% (inactive). Also, the inhibition in test [5] was -6.3% (inactive); in test [6], 0.48% (inactive).
For the compound `C=C(C)Cn1c(CCCNC(=O)C(C)(C)C)nc2ccccc21`, the viability in test [1] is 104% (inactive); in test [2], 92.9% (inactive); in test [3], 102% (inactive); in test [4] (setting [7]) it was 101%; in test [4] (setting [8]), 102%. Besides, in test [4] (H69AR cells + 2 uM doxorubicin), the differential viability (reversal) was 0.305% (inactive). The inhibition in test [5] was -3.47% (inactive); in test [6], -4% (inactive).
Take `O=S(=O)(NCc1cn2ccccc2n1)c1cc(F)ccc1F`: the viability was 107% (inactive) in test [1]; 89.9% (inactive) in test [2]; 96.6% (inactive) in test [3]; 87.2% in test [4] (setting [7]); 96.6% in test [4] (setting [8]). For the same compound, the differential viability (reversal) in test [4] (H69AR cells + 2 uM doxorubicin) was 9.41% (inactive). Besides, the inhibition is -5.68% (inactive) in test [5] and -6.36% (inactive) in test [6].
In the case of `COC(=O)c1ccccc1OCC(=O)NC1CCCCC1`, the viability was 96% (inactive) in test [1]; 106% (inactive) in test [2]; 90.2% (inactive) in test [3]; 91.9% in test [4] (setting [7]); 90.2% in test [4] (setting [8]). Besides, the differential viability (reversal) in test [4] (H69AR cells + 2 uM doxorubicin) is -1.72% (inactive). The figures for the inhibition in test [5] and in test [6] were -5.21% (inactive) and -6.77% (inactive), respectively.
For the compound `COc1ccc(Cn2c(N)c(C#N)c3nc4ccccc4nc32)cc1OC`, the viability is 95% (inactive) in test [1]; 100% (inactive) in test [2]; 99.5% (inactive) in test [3]; 86.9% in test [4] (setting [7]); 99.5% in test [4] (setting [8]). Besides, the differential viability (reversal) in test [4] (H69AR cells + 2 uM doxorubicin) is 12.6% (inactive). Also, the inhibition in test [5] is -6.58% (inactive); in test [6], 0.48% (inactive).
With `CCCC(=O)Nc1c2c(nn1-c1ccc(OC)cc1)CS(=O)C2` (stereo unspecified), the viability was 103% (inactive) in test [1]; 109% (inactive) in test [2]; 102% (inactive) in test [3]; 92.8% in test [4] (setting [7]); 102% in test [4] (setting [8]). Also, the differential viability (reversal) in test [4] (H69AR cells + 2 uM doxorubicin) was 9.39% (inactive). Moreover, the inhibition is -2.73% (inactive) in test [5] and 6.07% (inactive) in test [6].
For the compound `NS(=O)(=O)c1cc2c(cc1Cl)NCNS2(=O)=O`, the viability in test [1] is 73% (inactive); in test [2], 97.2% (inactive); in test [3] it was 91.3% (inactive); in test [4] (setting [7]), 96.4%; in test [4] (setting [8]) it was 91.3%. In addition, the differential viability (reversal) in test [4] (H69AR cells + 2 uM doxorubicin) was -5.11% (inactive). Besides, the figures for the inhibition in test [5] and in test [6] were 0.65% (inactive) and 1.17% (inactive), respectively.
As to `Cc1cc(C(C)(C)C)c(O)c(C)c1CC1=NCCN1`, the viability is 95% (inactive) in test [1]; 93.4% (inactive) in test [2]; 92.5% (inactive) in test [3]; 90.3% in test [4] (setting [7]); 92.5% in test [4] (setting [8]). The differential viability (reversal) in test [4] (H69AR cells + 2 uM doxorubicin) is 2.26% (inactive). Further, the values for the inhibition in test [5] and in test [6] were -9.04% (inactive) and -3.23% (inactive), respectively.
As for `CC(=O)c1c(C)[nH]c(C(=O)Nc2c(C)n(C)n(-c3ccccc3)c2=O)c1C`, the viability was 82% (inactive) in test [1]; 101% (inactive) in test [2]; 90.2% (inactive) in test [3]; 82.2% in test [4] (setting [7]); 90.2% in test [4] (setting [8]). Moreover, in test [4] (H69AR cells + 2 uM doxorubicin), the differential viability (reversal) is 7.98% (inactive). Besides, the figures for the inhibition in test [5] and in test [6] were -8.63% (inactive) and 0% (inactive), respectively.
For the compound `NS(=O)(=O)c1ccc(CCNC(=O)CCC2COc3ccccc3O2)cc1` (stereo unspecified), the viability in test [1] was 90% (inactive); in test [2] it was 105% (inactive); in test [3], 95.8% (inactive); in test [4] (setting [7]), 87.5%; in test [4] (setting [8]) it was 95.8%. In addition, the differential viability (reversal) in test [4] (H69AR cells + 2 uM doxorubicin) was 8.33% (inactive). The inhibition was -5.62% (inactive) in test [5] and 0.16% (inactive) in test [6].
On to `Nc1cc(=O)[nH]c(SCC(=O)Nc2ccc(Br)cc2)n1`, for which the viability is 96% (inactive) in test [1]; 101% (inactive) in test [2]; 90.5% (inactive) in test [3]; 86% in test [4] (setting [7]); 90.5% in test [4] (setting [8]). Also, the differential viability (reversal) in test [4] (H69AR cells + 2 uM doxorubicin) was 4.49% (inactive). Also, the inhibition in test [5] is -0.52% (inactive); in test [6] it was -4.1% (inactive).
Take `COc1cccc(NC(=O)N2CCCC2C(=O)Nc2ccc3c(c2)OCO3)c1` (stereo unspecified): the viability in test [1] was 106% (inactive); in test [2] it was 114% (inactive); in test [3] it was 96.3% (inactive); in test [4] (setting [7]), 80.2%; in test [4] (setting [8]), 96.3%. Moreover, in test [4] (H69AR cells + 2 uM doxorubicin), the differential viability (reversal) was 16.1% (inactive). In addition, the inhibition in test [5] is -5.33% (inactive); in test [6], -4.55% (inactive).
As to `O=C(CN(c1ccc(F)cc1)S(=O)(=O)c1ccc2c(c1)OCCO2)Nc1cccnc1`, the viability in test [1] is 77% (inactive); in test [2], 89.5% (inactive); in test [3], 100% (inactive); in test [4] (setting [7]), 101%; in test [4] (setting [8]) it was 100%. Also, the differential viability (reversal) in test [4] (H69AR cells + 2 uM doxorubicin) was -0.85% (inactive). Moreover, the inhibition in test [5] was -8.77% (inactive); in test [6], -3.82% (inactive).

Source of the values: PubChem BioAssay.
